Test results: ChEMBL document CHEMBL4017500 (J Med Chem, 2017)
Activity calls are given as the source filed them. The calls are words filed in the database; no cut-off is given here.

Experiments:
[1] = Inhibition of bacterial MBP-fused NDM1 expressed in Escherichia coli BL21(DE3) ausing chromacef as substrate preincubated for 20 mins followed by substrate addition measured after 0.3 mins; set-up: species or system Bacteria
How it was run: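 Preincubated 20 min, then 3 μM substrate (~3×KM) added. A442 followed ~0.3 min at 25 °C. Activity scaled to uninhibited (100%) and no-enzyme (0%) controls, fitted to a Hill-type equation.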

[2] = Inhibition of bacterial MBP-fused NDM1 expressed in Escherichia coli BL21(DE3) ausing fluorocillin as substrate preincubated for 20 mins followed by substrate addition measured at 1 sec time interval for 25 mins by fluorescence assay; set-up: species or system Bacteria
How it was run: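 NDM-1 pre-incubated 20 min with inhibitor (final 100 μM to 1 nM) in 50 mM HEPES pH 7.0 with 2 mM CHAPS. Reaction started with fluorocillin (final 87 nM, below KM), NDM-1 final 25 pM. Fluorescence read at λex/em 495/525 nm, 10 reads over ~25 min.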

[3] = Inhibition of bacterial NDM1; set-up: species or system Bacteria
How it was run: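 Chromogenic NDM-1 assay: enzyme (3 nM) pre-incubated 20 min with ~20 inhibitor concentrations in 50 mM HEPES, 1% DMSO, pH 7.0. Chromacef substrate 3 μM (~3×KM). Absorbance at 442 nm followed ~0.3 min at 25 °C.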

[4] = target: Beta-lactamase VIM-2 (Pseudomonas aeruginosa) (UniProt Q9K2N0); assay: Inhibition of Pseudomonas aeruginosa VIM2 expressed in Escherichia coli BL21(DE3) at 50 uM using chromacef as substrate preincubated for 10 mins followed by substrate addition measured after 20 mins by HTS assay relative to control
How it was run: (§1)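 Colorimetric chromacef screen, final 50 mM HEPES, 2 mM CHAPS, pH 7.0. Substrate added at 3 μM (NDM-1, ~3×KM), 7.2 μM (IMP-1) or 16 μM (VIM-2). […] Percent inhibition calculated.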

[5] = system: Bacteria; assay: Inhibition of bacterial MBP-fused NDM1 expressed in Escherichia coli BL21(DE3) at 50 uM using chromacef as substrate preincubated for 10 mins followed by substrate addition measured after 20 mins by HTS assay relative to control; how it was run: as §1
[6] = target: Metallo-beta-lactamase type 2 (Serratia marcescens) (UniProt P52699); assay: Inhibition of Serratia marcescens IMP1 expressed in Escherichia coli BL21(DE3) at 50 uM using chromacef as substrate preincubated for 10 mins followed by substrate addition measured after 20 mins by HTS assay relative to control; how it was run: as §1
[7] = system: Bacteria; assay: Binding affinity to bacterial CoCoNDM-1 expressed in Escherichia coli BL21(DE3) assessed as metal stripping at 1 to 2 equiv after 30 mins by UV-Visible spectroscopic method
How it was run: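 Apo-NDM-1 at 300 μM in 50 mM HEPES, 150 mM NaCl, pH 6.8, loaded with 2 molar equiv CoCl2. […] Absorbance read 300–700 nm at 25 °C as difference spectra against buffer blank, normalized at 700 nm.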

[8] = system: Bacteria; assay: Inhibition of bacterial MBP-fused NDM1 expressed in Escherichia coli BL21(DE3) ausing fluorocillin as substrate preincubated for 20 mins followed by substrate addition measured at 1 sec time interval for 25 mins in presence of ZnSO4 by fluorescence assay
[9] = system: Bacteria; assay: Binding affinity to bacterial CoCoNDM-1 expressed in Escherichia coli BL21(DE3) assessed as CoCoNDM-1-compound ternary complex formation at 1 equiv by 1H […] spectroscopic method
[10] = system: Bacteria; assay: Binding affinity to bacterial CoCoNDM-1 expressed in Escherichia coli BL21(DE3) assessed as metal stripping at 1 to 2 equiv by 1H NMR spectroscopic method
How it was run: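 Apo-NDM-1 concentrated to ~1 mM and loaded with 2 equiv CoCl2. Samples in 50 mM HEPES, 150 mM NaCl, 10% D2O, pH 6.8. Compounds from 50–100 mM DMSO stocks titrated in ~5 μL aliquots. 1H spectra recorded at 292 K, 300.16 MHz.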

[11] = system: Bacteria; assay: Binding affinity to bacterial NDM-1 expressed in Escherichia coli BL21(DE3) assessed as intrinsic tryptophan fluorescence quenching up to 32 uM after 30 mins by luminescence spectrometric method relative to control
How it was run: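 NDM-1 at 2 μM final in 50 mM HEPES pH 7.5 mixed with compound at 4–32 μM, incubated 30 min. Emission scanned 300–400 nm with excitation at 280 nm. Relative tryptophan fluorescence read at 348 nm, with buffer set to 0% and inhibitor-free NDM-1 to 100%. Control run with 2 μM L-tryptophan in place of enzyme.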

[12] = target: Beta-lactamase VIM-2 (Pseudomonas aeruginosa, UniProt Q9K2N0); assay: Inhibition of Pseudomonas aeruginosa VIM2 expressed in Escherichia coli BL21(DE3) using fluorocillin as substrate preincubated for 10 mins followed by substrate addition measured after 20 mins by HTS assay
[13] = system: Bacteria; assay: Binding affinity to bacterial NDM-1 expressed in Escherichia coli BL21(DE3) assessed as Zn2+ stripping up to 128 uM after 30 mins by equilibrium dialysis method
How it was run: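 NDM-1 (8 μM final) in 50 mM HEPES pH 7.5 mixed with compound at 0–128 μM for 30 min. Then dialyzed 4 h against metal-free 50 mM HEPES pH 7.5. Residual Zn(II) measured by ICP-AES at 213.856 nm.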

[14] = Metal chelating activity assessed as Co2+-compound complex formation at 1 equiv by 1H NMR spectroscopic method; assay type: functional
How it was run: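 Apo-NDM-1 concentrated to ~1 mM and given 2 equivalents of CoCl2, in 50 mM HEPES, 150 mM NaCl, 10% D2O, pH 6.8. Compounds, from DMSO stocks of 50–100 mM, titrated in. 1H NMR spectra recorded at 292 K at 300.16 MHz.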

Metallo-beta-lactamase type 2 (Serratia marcescens), sequence (P52699 19-246 limits assumed): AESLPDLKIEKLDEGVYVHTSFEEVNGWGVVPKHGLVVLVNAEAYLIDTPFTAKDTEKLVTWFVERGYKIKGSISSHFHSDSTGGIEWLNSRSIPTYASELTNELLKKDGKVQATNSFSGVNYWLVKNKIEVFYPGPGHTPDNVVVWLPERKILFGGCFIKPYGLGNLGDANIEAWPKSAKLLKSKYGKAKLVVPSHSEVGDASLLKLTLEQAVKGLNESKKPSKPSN

SMILES: O=C(O)c1cccc(C(=O)NCc2nccs2)n1
- IC50 [1]: 24 µM

SMILES: CN(C)c1cc(C(=O)O)nc(C(=O)O)c1
- IC50 [1]: 13.6 µM

SMILES: COc1ccc(-c2cc(C(=O)O)nc(C(=O)O)c2)cc1
- IC50 [2]: 0.38 µM
- IC50 [1]: 0.43 µM

SMILES: NCCNCc1ccc(C(=O)N[C@H]2Cc3cccc(C(=O)O)c3O[B-]2(O)O)cc1
- IC50 [3]: 0.004 µM

SMILES: O=C(O)c1cc(-c2ccc(O)cc2)cc(C(=O)O)n1
- IC50 [2]: 0.39 µM
- IC50 [1]: 0.66 µM

SMILES: O=C(O)c1cccc(C(=O)NCC2CCCO2)n1 (centres undefined)
- IC50 [1]: > 50 µM

SMILES: O=C(O)c1cc(Nc2ccccc2)cc(C(=O)O)n1
- IC50 [1]: 3.4 µM

SMILES: CN(C)c1cccc(-c2cc(C(=O)O)nc(C(=O)O)c2)c1
- IC50 [2]: 0.43 µM
- IC50 [1]: 0.82 µM

SMILES: c1cnc2c(c1)ccc1cccnc12
- inhibition [4]: > 60%
- inhibition [5]: > 60%
- inhibition [6]: > 60%

SMILES: O=C(O)c1ccc2cccc(O)c2n1
- inhibition [4]: > 60%
- inhibition [5]: > 60%
- inhibition [6]: > 60%

SMILES: O=C(O)c1cccc(C(=O)O)n1 [DIPICOLINIC ACID]
- Activity [7]: Active
- inhibition [4]: > 60%
- inhibition [8]: inactive
- Activity [9]: Active
- IC50 [2]: 0.41 µM
- Activity [10]: Active
- inhibition [5]: > 60%
- Activity [11]: 20%
- inhibition [6]: > 60%
- IC50 [12]: 1.66 µM
- Activity [13]: Active
- Activity [14]: Active
- IC50 [1]: 0.52 µM

SMILES: O=C(O)c1cccc(C(=O)NCc2cccs2)n1
- IC50 [1]: > 50 µM

SMILES: COc1ccccc1-c1cc(C(=O)O)nc(C(=O)O)c1
- IC50 [2]: 0.5 µM
- IC50 [1]: 0.5 µM

SMILES: O=C(O)c1cccc(C(=O)NC2CCCCC2)n1
- IC50 [1]: > 50 µM

SMILES: O=C(O)c1cc(NCc2ccc3c(c2)OCO3)cc(C(=O)O)n1
- IC50 [1]: 5.8 µM

SMILES: O=C(O)c1cc(-c2ccccc2O)cc(C(=O)O)n1
- IC50 [2]: 0.13 µM
- IC50 [1]: 0.52 µM

SMILES: O=C(O)c1cc(NCc2cccs2)cc(C(=O)O)n1
- IC50 [1]: 5.2 µM

SMILES: O=C(O)c1cc(-c2cccc(O)c2)cc(C(=O)O)n1
- IC50 [2]: 0.43 µM
- IC50 [1]: 0.6 µM

SMILES: O=C(O)c1cc(-c2ccccc2)cc(C(=O)O)n1
- IC50 [1]: 0.99 µM

SMILES: COc1ccc(NC(=O)c2cccc(C(=O)O)n2)cc1
- IC50 [1]: > 50 µM

SMILES: CC(C)CNC(=O)c1cccc(C(=O)O)n1
- IC50 [1]: > 50 µM

SMILES: O=C(O)c1cccc(C(=O)NC2CCCC2)n1
- IC50 [1]: > 50 µM

SMILES: O=C(O)c1cccc(C(=O)NCc2ccccc2)n1
- IC50 [1]: > 50 µM

SMILES: O=C(Nc1cccc(-c2cc(C(=O)O)nc(C(=O)O)c2)c1)c1ccccc1
- IC50 [2]: 0.13 µM
- IC50 [1]: 0.86 µM

SMILES: O=C(O)c1cc(NCCc2ccccc2)cc(C(=O)O)n1
- IC50 [1]: 9.1 µM

SMILES: O=C(O)c1cc(NCc2ccccc2)cc(C(=O)O)n1
- IC50 [1]: 8.4 µM
